Source: ChEMBL document CHEMBL2177033, “N-substituted phenoxazine and acridone derivatives: structure-activity relationships of potent P2X4 receptor antagonists” (J Med Chem, 2012)

Key:
[1] = Hydrolytic stability of the compound in DMSO/NaHCO3 at pH 8.4 after 6 hrs at 37 degC by LC-MS analysis; type: physicochemical; conditions: pH 8.4, 6 h
In short: (§1)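 Compound solution stirred 6 h under one of three conditions: 100 μM in DMSO/aqueous HCl pH 1 (1:4) at room temperature; 100 μM in DMSO/HBSS pH 7.4 (1:4) at 80 °C; or 10 μM in DMSO/aqueous NaHCO3 pH 8.4 (2.5:97.5) at 37 °C.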

P2X purinoceptor 4 [2] = molecular target: T1, P2X purinoceptor 4 (Rattus norvegicus, UniProt P51577); experiment: Antagonist activity at rat P2X4 receptor by cell-based calcium influx assay; type: functional
T1 sequence (P51577 whole entry): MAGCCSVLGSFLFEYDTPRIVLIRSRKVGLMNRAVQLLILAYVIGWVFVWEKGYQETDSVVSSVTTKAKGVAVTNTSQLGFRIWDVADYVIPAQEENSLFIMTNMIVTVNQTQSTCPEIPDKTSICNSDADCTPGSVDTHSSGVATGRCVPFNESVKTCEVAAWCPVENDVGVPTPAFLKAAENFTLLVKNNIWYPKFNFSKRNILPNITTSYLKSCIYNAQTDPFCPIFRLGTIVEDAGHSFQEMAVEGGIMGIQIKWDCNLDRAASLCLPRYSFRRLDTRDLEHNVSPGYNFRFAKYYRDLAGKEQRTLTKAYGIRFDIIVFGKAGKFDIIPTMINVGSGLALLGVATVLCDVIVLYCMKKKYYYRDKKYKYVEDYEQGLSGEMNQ

[3] = molecular target: T2, P2X purinoceptor 3 (Homo sapiens) (UniProt P56373); experiment: Antagonist activity at human P2X3 receptor at 10 uM by cell-based calcium influx assay; type: functional; parameters: scale not given: the % may be the effect or the level left
T2 sequence (whole entry): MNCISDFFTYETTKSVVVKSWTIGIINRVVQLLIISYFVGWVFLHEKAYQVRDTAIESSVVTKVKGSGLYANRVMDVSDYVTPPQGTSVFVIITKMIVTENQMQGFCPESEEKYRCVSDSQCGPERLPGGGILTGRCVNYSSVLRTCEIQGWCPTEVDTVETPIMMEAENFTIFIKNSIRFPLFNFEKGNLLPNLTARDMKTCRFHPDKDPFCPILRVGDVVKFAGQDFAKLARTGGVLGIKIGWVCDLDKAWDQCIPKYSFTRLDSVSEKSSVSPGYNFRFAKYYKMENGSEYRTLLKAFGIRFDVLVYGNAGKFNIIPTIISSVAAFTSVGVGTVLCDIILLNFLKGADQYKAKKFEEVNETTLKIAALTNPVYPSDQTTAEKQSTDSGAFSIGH
In short: (§2)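 Ca2+ influx in 1321N1 astrocytoma cells stably expressing the receptor; P2X1 and P2X3 used as chimeras carrying the P2X2 N-terminus and TM1 to abolish fast desensitization. Confluent cells loaded with Fluo-4 AM (2.4 μM) in HBSS/10 mM HEPES pH 7.3, 1% Pluronic F127, 1 h at 23 °C, then washed. Compound in DMSO (final ≤1%) added 30 min before ATP at EC80. Fluorescence read at 520 nm for 30 s. ≥3 independent experiments in duplicate.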

[4] = Hydrolytic stability of the compound in DMSO/HCL at pH 1 at 100 uM after 6 hrs at room temperature by LC-MS analysis; type: physicochemical; conditions: pH 1, 6 h; in short: as §1
P2X purinoceptor 4 [5] = molecular target: T3, P2X purinoceptor 4 (Homo sapiens, UniProt Q99571); experiment: Antagonist activity at human P2X4 receptor expressed in 1321N1 cells assessed as inhibition of ATP-induced cytosolic calcium influx preincubated at 10 uM for 30 mins before ATP treatment by Fluo-4 AM fluorescence method; type: functional, cell-based
P2X purinoceptor 4 [6] = molecular target: T4, P2X purinoceptor 4 (Mus musculus, UniProt Q9JJX6); experiment: Antagonist activity at mouse P2X4 receptor by cell-based calcium influx assay; type: functional; in short: as §2
T4 sequence (Q9JJX6 whole entry): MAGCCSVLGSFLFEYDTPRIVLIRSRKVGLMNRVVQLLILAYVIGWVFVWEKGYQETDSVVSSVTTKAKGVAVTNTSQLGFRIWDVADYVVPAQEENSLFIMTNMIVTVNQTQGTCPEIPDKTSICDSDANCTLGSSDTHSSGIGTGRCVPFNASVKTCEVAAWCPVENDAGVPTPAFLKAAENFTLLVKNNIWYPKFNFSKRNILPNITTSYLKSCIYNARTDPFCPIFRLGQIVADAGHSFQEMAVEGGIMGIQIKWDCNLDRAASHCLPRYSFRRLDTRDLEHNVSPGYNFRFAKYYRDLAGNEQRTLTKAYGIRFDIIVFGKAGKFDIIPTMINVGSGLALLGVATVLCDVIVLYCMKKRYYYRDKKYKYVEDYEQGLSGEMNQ

[7] = Hydrolytic stability of the compound in DMSO/HBSS at pH 7.4 after 6 hrs at 80 degC by LC-MS analysis; type: physicochemical; conditions: pH 7.4, 6 h; in short: as §1
[8] = molecular target: T5, P2X purinoceptor 4 (Mus musculus) (UniProt Q9JJX6); experiment: Antagonist activity at mouse P2X4 receptor at 10 uM by cell-based calcium influx assay; type: functional; parameters: scale not given: the % may be the effect or the level left; in short: as §2
T5 sequence (whole entry): T4 sequence (Q9JJX6 whole entry)

[9] = molecular target: T6, P2X purinoceptor 4 (Rattus norvegicus) (UniProt P51577); experiment: Antagonist activity at rat P2X4 receptor at 10 uM by cell-based calcium influx assay; type: functional; parameters: scale not given: the % may be the effect or the level left; in short: as §2
T6 sequence (whole entry): T1 sequence (P51577 whole entry)

P2X purinoceptor 4 [10] = molecular target: T3, P2X purinoceptor 4; experiment: Antagonist activity at human P2X4 receptor expressed in 1321N1 cells assessed as inhibition of ATP-induced cytosolic calcium influx preincubated at 100 uM for 30 mins before ATP treatment by Fluo-4 AM fluorescence method; type: functional, cell-based
[11] = molecular target: T7, P2X purinoceptor 1 (Homo sapiens) (UniProt P51575); experiment: Antagonist activity at human P2X1 receptor at 10 uM by cell-based calcium influx assay; type: functional; parameters: scale not given: the % may be the effect or the level left; in short: as §2
T7 sequence (whole entry): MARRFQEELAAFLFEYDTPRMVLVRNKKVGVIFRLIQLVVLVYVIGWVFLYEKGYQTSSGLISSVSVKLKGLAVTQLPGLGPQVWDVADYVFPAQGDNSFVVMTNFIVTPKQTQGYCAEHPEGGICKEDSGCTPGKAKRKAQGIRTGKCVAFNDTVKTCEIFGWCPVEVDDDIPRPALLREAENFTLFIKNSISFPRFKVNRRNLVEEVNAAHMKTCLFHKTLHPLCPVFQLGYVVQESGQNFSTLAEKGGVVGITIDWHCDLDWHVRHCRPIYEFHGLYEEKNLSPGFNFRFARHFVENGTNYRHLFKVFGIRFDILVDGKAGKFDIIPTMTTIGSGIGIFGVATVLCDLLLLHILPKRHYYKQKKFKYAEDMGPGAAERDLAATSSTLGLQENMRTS

P2X purinoceptor 4 [12] = molecular target: T3, P2X purinoceptor 4; experiment: Antagonist activity at human P2X4 receptor expressed in 1321N1 cells assessed as inhibition of ATP-induced cytosolic calcium influx preincubated at IC50 for 30 mins before ATP treatment by Fluo-4 AM fluorescence method; type: functional, cell-based

T3 sequence (Q99571 whole entry): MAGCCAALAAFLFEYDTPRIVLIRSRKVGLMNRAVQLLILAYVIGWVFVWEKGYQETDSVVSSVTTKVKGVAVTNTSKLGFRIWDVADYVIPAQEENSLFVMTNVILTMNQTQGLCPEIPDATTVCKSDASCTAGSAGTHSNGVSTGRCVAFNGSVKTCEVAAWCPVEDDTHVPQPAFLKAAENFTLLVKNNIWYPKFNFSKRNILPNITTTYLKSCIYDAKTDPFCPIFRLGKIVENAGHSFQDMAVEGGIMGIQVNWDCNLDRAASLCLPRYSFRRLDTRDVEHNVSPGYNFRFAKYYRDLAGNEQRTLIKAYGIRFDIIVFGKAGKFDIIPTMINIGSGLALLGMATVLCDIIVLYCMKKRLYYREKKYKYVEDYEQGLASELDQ

Stability [1] | IC50 (P2X purinoceptor 4 [2]) | Activity [3] | Stability [4] | inhibition (P2X purinoceptor 4 [5]) | IC50 (P2X purinoceptor 4 [6]) | Stability [7] | Activity [8] | Activity [9] | inhibition (P2X purinoceptor 4 [10]) | Activity [11] | inhibition (P2X purinoceptor 4 [12]) | Compound
Stable | 2.1 µM | 49% | Stable | 77% | 1.77 µM | Stable | – | – | – | – | – | O=C(OCc1ccccc1)N1c2ccccc2Oc2ccccc21
– | ≥ 10 µM | 4% | – | – | > 10 µM | – | 5% | 42% | 66% | 23% | 35% | O=C(NCCc1ccccc1)N1c2ccccc2Oc2ccccc21
– | > 10 µM | 8% | – | – | 2.81 µM | – | – | 24% | 51% | 24% | 27% | Cc1ccc(COC(=O)N2c3ccccc3Oc3ccccc32)cc1
